{"source": "ChEMBL document CHEMBL1687799", "about": "“Mutational analysis of flucytosine resistance in Candida glabrata” (2010)", "format_in_all_cases": "functional", "key": {"[1]": {"system": "Nakaseomyces glabratus", "assay": "Antimicrobial activity against 5-fluorocytosine resistant Candida glabrata 66032-FC6 harboring Fcy1 G11D mutant assessed as lowest concentration inhibiting growth >=80% by broth microdilution method", "procedure,_shortened": "(§1)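 Broth microdilution with 5FC or 5FU in RPMI 1640 buffered with 0.165 M MOPS, pH 7.0, plus 2% dextrose, replacing the YPD of the cited protocol. Drug stocks were in 50% DMSO, and final DMSO was ≤0.5%. Plates were incubated at 35°C and read at 630 nm. MIC was the lowest concentration giving ≥80% growth inhibition relative to the drug-free control.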"}, "[2]": {"system": "Nakaseomyces glabratus", "assay": "Antimicrobial activity against 5-fluorocytosine resistant and ura3 harboring Candida glabrata 66032u-FC10 harboring Fcy2L Q396stop mutant assessed as lowest concentration inhibiting growth >=80% by broth microdilution method", "procedure,_shortened": "as §1"}, "[3]": {"system": "Nakaseomyces glabratus", "assay": "Antimicrobial activity against 5-fluorocytosine resistant Candida glabrata 66032-FC2 harboring Fur1 deltaG73-V81mutant assessed as lowest concentration inhibiting growth >=80% by broth microdilution method", "procedure,_shortened": "as §1"}, "[4]": {"system": "Nakaseomyces glabratus", "assay": "Antimicrobial activity against 5-fluorocytosine resistant and ura3 harboring Candida glabrata BG14-FC8 harboring Fcy2L E238-V277dup mutant assessed as lowest concentration inhibiting growth >=80% by broth microdilution method", "procedure,_shortened": "as §1"}, "[5]": {"system": "Nakaseomyces glabratus", "assay": "Antimicrobial activity against 5-fluorocytosine resistant and ura3 harboring Candida glabrata 66032u-FC5 harboring Fcy2L E342stop mutant assessed as lowest concentration inhibiting growth >=80% by broth microdilution method", "procedure,_shortened": "as §1"}, "[6]": {"system": "Nakaseomyces glabratus", "assay": "Antimicrobial activity against 5-fluorocytosine resistant Candida glabrata 66032-FC5 harboring Fcy1 A15D mutant assessed as lowest concentration inhibiting growth >=80% by broth microdilution method", "procedure,_shortened": "as §1"}, "[7]": {"system": "Nakaseomyces glabratus", "assay": "Antimicrobial activity against 5-fluorocytosine resistant and ura3 harboring Candida glabrata BG14-FC4 harboring Fcy1 E17stop mutant assessed as lowest concentration inhibiting growth >=80% by broth microdilution method", "procedure,_shortened": "as §1"}, "[8]": {"system": "Nakaseomyces glabratus", "assay": "Antimicrobial activity against 5-fluorocytosine resistant Candida glabrata isolate 20408.055 harboring Fur1 G210D mutant assessed as lowest concentration inhibiting growth >=80% by broth microdilution method", "procedure,_shortened": "as §1"}, "[9]": {"system": "Nakaseomyces glabratus", "assay": "Antimicrobial activity against 5-fluorocytosine resistant Candida glabrata isolate 20251.021 harboring Fcy1 T84L mutant assessed as lowest concentration inhibiting growth >=80% by broth microdilution method", "procedure,_shortened": "as §1"}, "[10]": {"system": "Nakaseomyces glabratus", "assay": "Antimicrobial activity against 5-fluorocytosine resistant and ura3 harboring Candida glabrata 66032u assessed as lowest concentration inhibiting growth >=80% by broth microdilution method", "procedure,_shortened": "as §1"}, "[11]": {"system": "Nakaseomyces glabratus", "assay": "Antimicrobial activity against 5-fluorocytosine resistant Candida glabrata 66032 assessed as lowest concentration inhibiting growth >=80% by broth microdilution method", "procedure,_shortened": "as §1"}, "[12]": {"system": "Nakaseomyces glabratus", "assay": "Antimicrobial activity against 5-fluorocytosine resistant and ura3 harboring Candida glabrata 66032u-FC3 harboring Fcy1 H59D mutant assessed as lowest concentration inhibiting growth >=80% by broth microdilution method", "procedure,_shortened": "as §1"}, "[13]": {"system": "Nakaseomyces glabratus", "assay": "Antimicrobial activity against 5-fluorocytosine resistant and ura3 harboring Candida glabrata 66032u-FC6 harboring Fcy1 T92deltastop mutant assessed as lowest concentration inhibiting growth >=80% by broth microdilution method", "procedure,_shortened": "as §1"}, "[14]": {"system": "Nakaseomyces glabratus", "assay": "Antimicrobial activity against 5-fluorocytosine resistant Candida glabrata 66032-FC1 harboring Fur1 183K mutant assessed as lowest concentration inhibiting growth >=80% by broth microdilution method", "procedure,_shortened": "as §1"}, "[15]": {"system": "Nakaseomyces glabratus", "assay": "Antimicrobial activity against 5-fluorocytosine resistant Candida glabrata isolate TE34-78 harboring Fcr1 L136R mutant assessed as lowest concentration inhibiting growth >=80% by broth microdilution method", "procedure,_shortened": "as §1"}, "[16]": {"system": "Nakaseomyces glabratus", "assay": "Antimicrobial activity against 5-fluorocytosine resistant Candida glabrata 66032-FC4 harboring Fcy1 A15D mutant assessed as lowest concentration inhibiting growth >=80% by broth microdilution method", "procedure,_shortened": "as §1"}, "[17]": {"system": "Nakaseomyces glabratus", "assay": "Antimicrobial activity against 5-fluorocytosine resistant Candida glabrata 66032-FC3 harboring Fur1 G71V mutant assessed as lowest concentration inhibiting growth >=80% by broth microdilution method", "procedure,_shortened": "as §1"}, "[18]": {"system": "Nakaseomyces glabratus", "assay": "Antimicrobial activity against 5-fluorocytosine resistant Candida glabrata isolate TE34-75 harboring FcY2J 1384F mutant assessed as lowest concentration inhibiting growth >=80% by broth microdilution method", "procedure,_shortened": "as §1"}, "[19]": {"system": "Nakaseomyces glabratus", "assay": "Antimicrobial activity against 5-fluorocytosine resistant and ura3 harboring Candida glabrata BG14 assessed as lowest concentration inhibiting growth >=80% by broth microdilution method", "procedure,_shortened": "as §1"}, "[20]": {"system": "Nakaseomyces glabratus", "assay": "Antimicrobial activity against 5-fluorocytosine resistant and ura3 harboring Candida glabrata 66032u-FC1 harboring Fcy2L W291stop mutant assessed as lowest concentration inhibiting growth >=80% by broth microdilution method", "procedure,_shortened": "as §1"}}}
{"smiles": "Nc1nc(=O)[nH]cc1F", "note": "[FLUCYTOSINE]", "values": [{"measurement": "MIC", "setting": "[1]", "result": "≥ 32", "unit": "µg/mL"}, {"measurement": "MIC", "setting": "[2]", "result": 1, "unit": "µg/mL"}, {"measurement": "MIC", "setting": "[3]", "result": "≥ 32", "unit": "µg/mL"}, {"measurement": "MIC", "setting": "[4]", "result": 1, "unit": "µg/mL"}, {"measurement": "MIC", "setting": "[5]", "result": 1, "unit": "µg/mL"}, {"measurement": "MIC", "setting": "[6]", "result": "≥ 32", "unit": "µg/mL"}, {"measurement": "MIC", "setting": "[7]", "result": "≥ 32", "unit": "µg/mL"}, {"measurement": "MIC", "setting": "[8]", "result": "≥ 32", "unit": "µg/mL"}, {"measurement": "MIC", "setting": "[9]", "result": "≥ 32", "unit": "µg/mL"}, {"measurement": "MIC", "setting": "[10]", "result": 0.008, "unit": "µg/mL"}, {"measurement": "MIC", "setting": "[11]", "result": 0.03, "unit": "µg/mL"}, {"measurement": "MIC", "setting": "[12]", "result": "≥ 32", "unit": "µg/mL"}, {"measurement": "MIC", "setting": "[13]", "result": "≥ 32", "unit": "µg/mL"}, {"measurement": "MIC", "setting": "[14]", "result": "≥ 32", "unit": "µg/mL"}, {"measurement": "MIC", "setting": "[15]", "result": "≥ 32", "unit": "µg/mL"}, {"measurement": "MIC", "setting": "[16]", "result": "≥ 32", "unit": "µg/mL"}, {"measurement": "MIC", "setting": "[17]", "result": "≥ 32", "unit": "µg/mL"}, {"measurement": "MIC", "setting": "[18]", "result": 0.25, "unit": "µg/mL"}, {"measurement": "MIC", "setting": "[19]", "result": 0.03, "unit": "µg/mL"}, {"measurement": "MIC", "setting": "[20]", "result": 1, "unit": "µg/mL"}]}
